In ChEMBL document CHEMBL4513216, “Probing the Open Global Health Chemical Diversity Library for Multistage-Active Starting Points for Next-Generation Antimalarials” (ACS Infect Dis, 2020) one finds cytotoxicity data, which are given here for 95 compounds.

SMILES strings stand for the structures.

This series can be described thus: Toxicity liver stage against HepG2, at 10uM. The format is cell-based. Also noted: test concentration 10 uM, cell line HepG2-A16-CD81EGFP. To be noted: human, HepG2-A16-CD81EGFP cells; read-out: INHIBITION
In outline:
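Uninfected HepG2-A16-CD81EGFP cells, 3 × 10^3 per well, 1536-well, plated on prespotted compound at 10 μM final, parasite-free screening media added to match infected plates; puromycin 10 μM positive, DMSO 0.5% negative; run in parallel with 48 h PbLuc assay at 37 °C, 5% CO2; viability by CellTiter-Glo luminescence, normalized to controls.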
As to `Cc1noc(C(C)N2CCN(c3ncnc4sccc34)CC2)n1` (stereo not given), the cytotoxicity at 10 µM stood at 8.38%.

As to `Cc1nc(-c2ccccc2)cc2nn(CC(N)=O)c(=O)n12`, the cytotoxicity at 10 µM was 0.301%.

Regarding `COc1cc(C)c(NC(=O)CCn2cccc2)cc1OC`, the cytotoxicity at 10 µM was 1.61%.

As for `Cc1ccc(-c2cc(C(=O)NC(C)C(=O)N3CCCCC3)on2)cc1` (stereo not given), the cytotoxicity at 10 µM was -7.17%.

On to `CCc1nnc2n1CCN(Cc1ncc(-c3ccccc3)o1)C2`, for which the cytotoxicity at 10 µM is -3.98%.

For the compound `Cc1cc(C)nc(CN(C)c2nc(C3CCCC3)nc3c2cnn3C)c1`, the cytotoxicity at 10 µM is 12.4%.

In the case of `CCS(=O)(=O)CCNc1nc(C2CCCC2)nc2c1cnn2C`, the cytotoxicity at 10 µM amounted to 9.35%.

On to `CCc1nnc(CNCC2CCN(CC(O)c3ccccc3)CC2)o1` (stereo not given), for which the cytotoxicity at 10 µM is -1.49%.

On to `COc1cccc([C@@H]2CCN(Cc3cn(C)c4ccccc34)C[C@H]2O)c1`, for which the cytotoxicity at 10 µM is 14.7%.

In the case of `COCc1noc(-c2nn(-c3ccccc3F)c3c2CCC3)n1`, the cytotoxicity at 10 µM is -2.68%.

In the case of `O=C(NC1CCN(c2ncccc2F)C1)c1cccc(-n2ccnn2)c1` (stereo not given), the cytotoxicity at 10 µM was determined as 7.49%.

Consider `CCc1nc(CN2CCCC(NCc3cnc(C)s3)C2)no1` (stereo not given), for which the cytotoxicity at 10 µM was -9.26%.

As for `COc1ccc(CNC(=O)Nc2ccc(=O)n(C)c2)cc1`, the cytotoxicity at 10 µM turned out to be 1.92%.

Regarding `COCC1COCCC12CCN(C(=O)Cc1cccc(OC)c1)CC2` (stereo not given), the cytotoxicity at 10 µM was -2.56%.

`CCN1C[C@H]2CCN(c3ncccn3)CC[C@H]2S1(=O)=O`: the cytotoxicity at 10 µM was -7.08%.

For `Cc1nccn1C1(C(=O)O)CCN(Cc2ccc3occc3c2)CC1`, the cytotoxicity at 10 µM is -1.61%.

Regarding `CC1c2ncc(Cn3cncn3)n2CCN1C(=O)c1ccsc1` (stereo not given), the cytotoxicity at 10 µM was -0.551%.

Turning to `CN(C)c1cccc(C(=O)N2CCC(c3n[nH]c(C4CC4)n3)CC2)c1`, the cytotoxicity at 10 µM was -11.2%.

In the case of `COc1ccc(N2CCN(C(=O)Cn3nc(C)c(Cl)c3C)CC2)cc1`, the cytotoxicity at 10 µM stood at 1.58%.

As for `CC(C)CN1CCc2[nH]cnc2C12CCN(C(=O)c1ccc[nH]1)CC2`, the cytotoxicity at 10 µM amounted to 14.7%.

Regarding `CCN(C(=O)c1cc2c([nH]c1=O)CCCC2=O)C1CCCCC1`, the cytotoxicity at 10 µM was -4.07%.

As for `FC1(F)CCN(Cc2ccccn2)CC12CCN(c1cccnc1)C2` (stereo not given), the cytotoxicity at 10 µM was 25.5%.

Regarding `c1cnc(-c2nc(CN3CCn4c(nnc4C4CC4)C3)cs2)nc1`, the cytotoxicity at 10 µM is -6.93%.

Consider `Cc1nn(-c2ccccc2)c(C)c1CNC(=O)NC1CC(=O)N(C)C1` (stereo not given), for which the cytotoxicity at 10 µM is -2.17%.

Consider `Cn1ccnc1CN1C[C@@H](CN2CCC(CO)CC2)[C@@H](CO)C1`, for which the cytotoxicity at 10 µM is -15.5%.

For the compound `COC(=O)c1cccc(C(=O)N2CCN(c3cc(Cl)ccc3C)CC2)n1`, the cytotoxicity at 10 µM amounted to 81.2%.

Consider `CCC(CC)c1cc(CNC(=O)N2CCCC(C(=O)NC)C2)on1` (stereo not given), for which the cytotoxicity at 10 µM is -18.6%.

As to `CCc1cnc(CN2CCCC2c2noc(C3CC3)n2)o1` (stereo not given), the cytotoxicity at 10 µM is -4.84%.

Regarding `O=C(NCc1cc2ccccc2[nH]1)C1CCCN(C(=O)N2CCCC2)C1` (stereo not given), the cytotoxicity at 10 µM was determined as 6.81%.

In the case of `N#Cc1ccc(N2CCN(c3ncccn3)CC2)c(C(F)(F)F)c1`, the cytotoxicity at 10 µM is 36.3%.

Consider `Cc1cc(-c2cnc(N(C)C)nc2C2CCCCN2C(=O)C2CC2)on1` (stereo not given), for which the cytotoxicity at 10 µM is 0.095%.

Consider `CC(C)CN1CC(c2nc(CCc3ccccc3)n[nH]2)CC1=O` (stereo not given), for which the cytotoxicity at 10 µM was 6.08%.

Regarding `CCn1cc(S(=O)(=O)Nc2nc3c(s2)CC(C)CC3)cn1` (stereo not given), the cytotoxicity at 10 µM worked out at 9.88%.

With `Cc1ccc(-c2nc(CNCC3CN(C)CCO3)co2)cc1` (stereo not given), the cytotoxicity at 10 µM was -14.4%.

On to `O=C(NCc1ccc(Cl)cc1)C1=NOC2(CCNC2)C1` (stereo not given), for which the cytotoxicity at 10 µM was -4.21%.

Take `Cc1ncc2c(n1)CCN(C(C(N)=O)c1ccccc1)C2` (stereo not given): the cytotoxicity at 10 µM is -2.62%.

With `CCN(CC)S(=O)(=O)N1CC[C@H](c2ccccc2)[C@H]2NCCCC[C@H]21`, the cytotoxicity at 10 µM was -39.5%.

As for `NC(=O)CSCCC(=O)N1CCCC1c1ccsc1` (stereo not given), the cytotoxicity at 10 µM is -13.6%.

For the compound `O=C(CN1CC(c2ccccc2)CC1=O)N1CCN(c2nccs2)CC1` (stereo not given), the cytotoxicity at 10 µM is -1.7%.

Regarding `Cc1ccc(N2CCO[C@H]3CN(Cc4cc(C)on4)CC[C@H]3C2=O)cn1`, the cytotoxicity at 10 µM is -72.2%.

With `Cc1cc(C(=O)N2CCC(c3nccn3CCCN(C)C)CC2)no1`, the cytotoxicity at 10 µM was -12.4%.

As for `CC(C)(C)n1ncc2c(=O)[nH]c(N3CCC4(CCCCC4)C3)nc21`, the cytotoxicity at 10 µM is -7.72%.

Consider `CCOC1CCN(C(=O)c2csc(S(N)(=O)=O)c2)CC1`, for which the cytotoxicity at 10 µM is -11.4%.

As to `COc1ccccc1-c1cc(C(=O)N(C)C)nc2c1cnn2C`, the cytotoxicity at 10 µM worked out at 7.83%.

`CCc1ncc2c(n1)CN(Cc1nc(C)c(C)o1)CC2`: the cytotoxicity at 10 µM is 2.92%.

Turning to `Cc1cc(C(=O)NCc2ccc(N3CCN(C)CC3)nc2)c(C)s1`, the cytotoxicity at 10 µM is -8.74%.

In the case of `c1ccc2oc(CCCN3CCc4cncnc4C3)nc2c1`, the cytotoxicity at 10 µM was -14.6%.

For the compound `COCC(=O)N1CCO[C@]2(CCC[C@H]2COC)C1`, the cytotoxicity at 10 µM is -97.5%.

Take `Cc1n[nH]c(=O)c2c(NC(=O)CN3CCCC(C(F)(F)F)C3)oc(C)c12` (stereo not given): the cytotoxicity at 10 µM was -4.87%.

Take `Cc1cccc(CN2CCN(c3nc(CO)cs3)CC2)c1`: the cytotoxicity at 10 µM is -11.6%.

As for `CCO[C@H]1C[C@@H](O)C12CCN(C(=O)CC(F)(F)F)CC2`, the cytotoxicity at 10 µM was -6.36%.

`CC(C)c1cnc(CN2CCCS2(=O)=O)o1`: the cytotoxicity at 10 µM turned out to be 10.6%.

With `Cc1cccc(CN2C(=O)C[C@H]3[C@@H]2CCN3Cc2ccc(F)cc2)n1`, the cytotoxicity at 10 µM amounted to 2.2%.

`Cc1nc(-c2nnc[nH]2)sc1C(=O)N1CCCC1c1ccsc1` (stereo not given): the cytotoxicity at 10 µM is -3.34%.

For the compound `CCn1ccnc1CN1CCN(CC(=O)NC(C)(C#N)C2CC2)CC1` (stereo not given), the cytotoxicity at 10 µM is -8.24%.

Take `Cn1cc(C2CCCN2C(=O)CCCc2cccs2)cn1` (stereo not given): the cytotoxicity at 10 µM was -2.12%.

In the case of `CN1CCCCC1c1ncc2c(n1)CCN(Cc1ccccc1Cl)C2` (stereo not given), the cytotoxicity at 10 µM was -1.67%.

In the case of `Cc1noc(C)c1CN1C[C@@H]2CC(F)(F)C[C@@H]2C1`, the cytotoxicity at 10 µM was -2.58%.

With `CCS(=O)(=O)NCC(Cc1cccc(F)c1)N1CCNC1=O` (stereo not given), the cytotoxicity at 10 µM is -1.89%.

Take `O=C1NCCN(C(=O)c2cn3ccsc3n2)C1Cc1ccccc1` (stereo not given): the cytotoxicity at 10 µM is -9.51%.

As to `CCCn1ncc(C(=O)N2CCC(N3CCCCC3)CC2)c1C`, the cytotoxicity at 10 µM was -143%.

Take `CC(=O)N(C)C1CCN(c2ncc3c(n2)CCN3c2ccccc2)C1` (stereo not given): the cytotoxicity at 10 µM is -9.62%.

For the compound `NC(=O)C1CCN(C(=O)NCCOc2ccc3c(c2)CCC3)CC1`, the cytotoxicity at 10 µM was -7.07%.

Turning to `Cc1ccc(C(=O)NC2CCN(C(=O)NCc3ccccn3)CC2)o1`, the cytotoxicity at 10 µM is -12.2%.

As for `O=C(c1ccsc1)N1C[C@@H]2CCN(C(=O)c3cscn3)[C@@H]2C1`, the cytotoxicity at 10 µM stood at 0.0861%.

Turning to `Cc1nc(N2CCN(C(=O)c3ccco3)CC2)c2c(n1)c(C)nn2C`, the cytotoxicity at 10 µM turned out to be 12.1%.

Regarding `COCCn1c2c(ccc1=O)CC(NCc1cnn(C)c1)CC2` (stereo not given), the cytotoxicity at 10 µM was -103%.

`COC(=O)C1CCN(C(=O)c2nnc3ccc(C)cc3n2)CC1`: the cytotoxicity at 10 µM amounted to 11.7%.

Regarding `O=C1CC[C@H]2[C@H](CCN2C(=O)C2CCOCC2)N1Cc1ccncc1`, the cytotoxicity at 10 µM is -2.7%.

For the compound `O=C(NCCCN1CCOCC1)c1cc(-c2ccc3c(c2)CCO3)n[nH]1`, the cytotoxicity at 10 µM is -3.73%.

As for `CN1C(=O)CC(C(=O)O)C12CCN(Cc1ccc(F)c(Cl)c1)CC2` (stereo not given), the cytotoxicity at 10 µM came out at 0.998%.

As for `COCCCNC(=O)CN1CCC(N2CCN(C)C2=O)CC1`, the cytotoxicity at 10 µM is -2.54%.

Take `CCOCC(=O)N1CCOCC2(CCN(c3ncccn3)C2)C1` (stereo not given): the cytotoxicity at 10 µM was -2.22%.

`O=C(c1ccncc1)N1CCCC(c2ncncc2-c2ccncc2)C1` (stereo not given): the cytotoxicity at 10 µM was -17.2%.

On to `CC(=O)N1CCN(C(=O)Nc2ccccc2Cl)[C@H]2CS(=O)(=O)C[C@H]21`, for which the cytotoxicity at 10 µM is -0.166%.

For the compound `COc1ccc(C(C)Nc2ncc(C(N)=O)cc2Cl)c(OC)c1` (stereo not given), the cytotoxicity at 10 µM was 19.1%.

For `O=C(c1cccnc1O)N(Cc1ccsc1)CC1CCCO1` (stereo not given), the cytotoxicity at 10 µM is -12.3%.

On to `O=C1NCCCCC1NC(=O)C1(c2ccc3c(c2)OCCO3)CCCC1` (stereo not given), for which the cytotoxicity at 10 µM stood at 0.969%.

On to `CC(C)c1noc(CNc2cccc(-c3nnnn3C)c2)n1`, for which the cytotoxicity at 10 µM was -5.47%.

Consider `Cc1nn(C)c2ncc(S(=O)(=O)N3CCN4CCCC4C3)cc12` (stereo not given), for which the cytotoxicity at 10 µM came to 2.6%.

With `Cc1noc(C)c1CNc1c(N2CCCC2)cccc1N1CCCC1`, the cytotoxicity at 10 µM was 6.17%.

As to `CCn1nc(C)c2nc(C)nc(NCCc3ccccc3)c21`, the cytotoxicity at 10 µM is 25.2%.

On to `O=C(c1ccco1)N1C[C@@H]2CN(c3ccccn3)C[C@@H]2C1`, for which the cytotoxicity at 10 µM is -1.27%.

Regarding `c1cnc(-c2noc(C3CN(Cc4ccsc4)C3)n2)cn1`, the cytotoxicity at 10 µM turned out to be 0.435%.

Take `CCC(C)(CC(=O)OC)NCc1c(C)noc1C` (stereo not given): the cytotoxicity at 10 µM was -3.19%.

Take `CNC(=O)C1CN(C)CCN(CCCOc2ccccc2F)C1` (stereo not given): the cytotoxicity at 10 µM was -1%.

For the compound `c1cc(CNCC2CNc3ccnn3C2)cc(N2CCCCC2)n1` (stereo not given), the cytotoxicity at 10 µM was 6.91%.

In the case of `CN1CCOC(C)(C(=O)Nc2nc(C(C)(C)C)cs2)C1` (stereo not given), the cytotoxicity at 10 µM was 6.52%.

In the case of `COc1ccc(C)cc1C(=O)N1C[C@@H](CN(C)CCO)[C@@H](CO)C1`, the cytotoxicity at 10 µM is -0.828%.

For `CN(C)C(=O)C1(CCCc2ccccn2)CCN1Cc1nccn1C` (stereo not given), the cytotoxicity at 10 µM worked out at 8.08%.

`CNS(=O)(=O)CCCN1CCCC1c1noc(C2CC2)n1` (stereo not given): the cytotoxicity at 10 µM is -16.5%.

Take `CC1CCN(CCNC(=O)c2ccn(-c3ccc(F)cc3)n2)CC1`: the cytotoxicity at 10 µM was -15.6%.

As to `COC(=O)C1CCN(CC2(c3ccc(C)cn3)CCNCC2)CC1`, the cytotoxicity at 10 µM was -0.471%.

Turning to `O=C1OCCN1CCSc1nnnn1C1CCOCC1`, the cytotoxicity at 10 µM is -48.4%.

For the compound `Cc1cc(CN2CCN(CC(O)c3ccccc3)CC2)no1` (stereo not given), the cytotoxicity at 10 µM is -14.4%.
